HTR2A ag: activates the mouse 5-HT2A serotonin receptor; hit rate 0.66% among 360,000; CHO-K1 mHTR2A beta-arrestin complementation, luminescence; percent of 30 µM serotonin response; activation, % at 7.6 µM; P35363;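 active = activation above a run cutoff, the mean activation of all tested compounds plus 3 SD, cut at about 14% in these data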;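 note: 0% = plate median of compound wells and 100% = 30 µM serotonin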
AHR act: human AHR activation. P35869. AHR-responsive luciferase reporter cells, luminescence. activation, % at 5 µM. hit rate 2.5% among 320,000. AID 2796; in the data active = activation above about 47%;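 note: 0% = vehicle wells and 100% = reference agonist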
MC4R barr agon: agonists of human melanocortin 4 receptor (MC4R) beta-arrestin. P32245. U2OS MC4R beta-arrestin complementation, luminescence; percent of melanotan II response, DMSO zero. activation, % at 8.9 µM. hit rate 0.98% among 360,000. AID 540308;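 active = activation above a per-plate cutoff, the mean activation of sample wells on that plate plus 3 SD, cut at about 8% in these data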
Target sequence (P32245 whole entry, looked up): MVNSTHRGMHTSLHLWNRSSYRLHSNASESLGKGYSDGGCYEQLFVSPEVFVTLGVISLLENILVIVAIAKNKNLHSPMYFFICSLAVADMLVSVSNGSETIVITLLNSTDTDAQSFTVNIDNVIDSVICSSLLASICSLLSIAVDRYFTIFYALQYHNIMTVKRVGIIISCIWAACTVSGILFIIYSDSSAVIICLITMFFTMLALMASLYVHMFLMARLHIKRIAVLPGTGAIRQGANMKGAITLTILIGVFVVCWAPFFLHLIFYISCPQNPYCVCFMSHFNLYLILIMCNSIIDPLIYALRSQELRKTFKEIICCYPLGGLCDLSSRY
MC4R antagonist: antagonists of human melanocortin 4 receptor (MC4R); P32245; MC4R-expressing cells, MTII-stimulated cAMP, LANCE TR-FRET; inhibition, % at 6.5 µM; hit rate 0.48% among 360,000;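 active = inhibition above its plate's cutoff, the mean of tested wells on that plate plus 3 SD, cut at about 29% in these data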;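 note: 0% = Melanotan II alone and 100% = Melanotan II plus saturating MCL0020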
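System: U2OS-MC4R stable cell line; Technique: Eu-cAMP/anti-cAMP TR-FRET, emission 671 nm; Repeats: single well per compound; Also added: Melanotan II; Dosing: one concentration, 6.5 µM nominal; Schedule: 30-min compound, 1-h challenge, 1-h detection, room temperature.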
FXN GAA850 act: increases GAA850 frataxin promoter reporter activity; HEK293 lucGAA850 FXN promoter luciferase reporter, 24 h; percent of 10 µM SAHA response; activation, % at 6 µM; hit rate 0.56% among 360,000;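 active = activation above the average of all compounds screened plus 3 SD, cutoff fixed separately per campaign, cut at about 7.5% in these data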;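 note: 0% = DMSO wells and 100% = 10 µM SAHA wells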
AHR act cf: human AHR activation, confirmation; activation, % at 9 µM; AID 2845; shares compounds with AHR act; human cells, AHR-responsive luciferase reporter, luminescence; hit rate 87% among 2,300; in the data active = activation above about 49%;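 note: HepG2 hepatoma cells carrying a DRE-driven firefly luciferase reporter; 0% = vehicle wells and 100% = reference agonist wells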
PXR counter: counter-screen for AHR activators: human PXR activators. AID 434939. activation, % at 11.6 µM. cell-based PXR reporter, luciferase luminescence. hit rate 88% among 2,300. shares compounds with AHR act; in the data active = activation above about 11%;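 note: human hepatoma DPX-2 cells expressing full-length human PXR; 0% = DMSO and 100% = reference agonist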
Target sequence (O75469 whole entry, looked up): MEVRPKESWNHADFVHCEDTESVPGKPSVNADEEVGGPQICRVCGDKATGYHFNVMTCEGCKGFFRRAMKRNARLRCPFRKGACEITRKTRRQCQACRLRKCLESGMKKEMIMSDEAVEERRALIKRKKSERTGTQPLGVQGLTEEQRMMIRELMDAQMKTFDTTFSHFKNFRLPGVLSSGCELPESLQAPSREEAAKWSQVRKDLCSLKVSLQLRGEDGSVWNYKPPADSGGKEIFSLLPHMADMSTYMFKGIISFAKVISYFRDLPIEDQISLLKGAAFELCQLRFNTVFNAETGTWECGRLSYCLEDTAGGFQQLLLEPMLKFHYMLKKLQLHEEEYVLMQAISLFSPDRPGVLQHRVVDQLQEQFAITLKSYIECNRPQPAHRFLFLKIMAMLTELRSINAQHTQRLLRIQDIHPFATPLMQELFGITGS
The depositor's hits bear a star; x = not tested or not shown. Rows were chosen to be rich in hits. Some 4.7% of all compounds tested hit in one or more screens of this group.

SMILES | HTR2A ag | AHR act | MC4R barr agon | MC4R antagonist | FXN GAA850 act | AHR act cf | PXR counter
O=C(N/N=C/c1ccsc1)c1c[nH]c2ccccc12 | -4.5 | 127.8* | -3.0 | 5.0 | 2.7 | 114.8* | 21.9*
COc1cccc(OC)c1C(=O)Nc1sc2c(c1C(N)=O)CCN(Cc1ccccc1)C2 | -1.3 | 128.7* | 0.8 | 10.4 | -5.6 | 85.3* | 58.6*
C=CCCC(=O)N1C[C@H]2CON(C)[C@H]2C[C@H]1c1cccc(N2CCOCC2)c1 | -1.8 | x | -0.2 | -2.8 | -1.1 | x | x
O=C(COC(=O)/C=C/c1ccc(F)cc1)Nc1nnc(-c2ccccc2)o1 | 1.5 | -0.5 | 0.4 | 6.9 | -1.1 | x | x
CCC(C)NC(=O)c1c(N)n(/N=C/c2ccccn2)c2nc3ccccc3nc12 (stereo not given) | 0.7 | -3.9 | 5.3 | 5.3 | 1.4 | x | x
Clc1ccccc1Cn1nnc(-c2cccs2)n1 | 0.7 | 117.0* | 0.6 | 3.7 | 3.5 | 149.6* | 37.4*
Nc1nc2ccc(NC(=O)c3ccco3)cc2s1 | -14.3 | 82.4* | 1.6 | 13.0 | 2.2 | 52.3* | 15.3*
CC(Sc1ccc2c(c1)OCCO2)C(=O)Nc1ccc2c(c1)OCO2 (stereo not given) | -3.1 | 5.3 | -1.0 | 5.2 | 0.2 | x | x
Cc1ccc(C(=O)O)cc1S(=O)(=O)Nc1ccccc1C(=O)NC1CC1 | 0.5 | x | -2.8 | 1.7 | 0.2 | x | x
CN[C@H]1C[C@H]2c3[nH]c4ccc(-c5ccc(OC)cc5)cc4c3CCN2C(=O)[C@H]1[C@H](C)O | -8.1 | x | -1.8 | 13.7 | -0.2 | x | x
COc1ccc(C(C(=O)NC2CCCCC2)N(C(=O)CCl)c2ccc(OC)cc2)cc1 (stereo not given) | 8.1 | -1.8 | 0.6 | 7.0 | -15.7 | x | x
COc1cc2[nH]c(-c3cccc(F)c3)cc(=O)c2cc1OC | -4.4 | 91.0* | -0.3 | -3.2 | -0.8 | 53.9* | x
CC1=C(C(=O)N2CCOCC2)CC(CC(=O)NCCc2ccccn2)C(=O)N1Cc1ccc(C(C)(C)C)cc1 (stereo not given) | 5.5 | x | -1.8 | 12.2 | -0.7 | x | x
Fc1ccc(/C=N/Nc2ncnc3nc[nH]c23)cc1F | -2.3 | 103.3* | 0.2 | 1.0 | 5.5 | 64.5* | 32.4*
Clc1cc2nc(-c3cccnc3Cl)[nH]c2cc1Cl | 2.2 | 112.7* | 0.4 | 7.9 | 6.0 | 108.1* | 44.8*
Clc1cccc(/C(Cc2nc3ccccc3[nH]2)=N\Nc2ccccc2)c1 | -4.7 | 102.1* | -0.7 | 10.1 | 6.3 | 95.7* | 42.5*
COC(=O)C1=C(C)NC(C)=C(C(=O)OC)C1c1ccccc1[N+](=O)[O-] | 0.7 | 106.0* | -1.4 | 7.0 | 0.4 | 13.7 | x
Cc1ccc(NC(=O)c2cccc(C(F)(F)F)c2)cc1NC(=O)c1[nH]cnc1C(N)=O | 2.3 | 119.2* | 2.3 | 6.6 | 3.8 | 114.4* | 57.4*
O=C(NC(=S)Nc1ccc(Br)cn1)c1cccs1 | 0.8 | 83.6* | 1.1 | 23.5 | 4.6 | 116.1* | 16.0*
Cc1ccc(NC(=S)c2nc3ccccc3s2)cc1 | -5.4 | 81.9* | 4.5 | 3.3 | -5.2 | 58.2* | 17.9*
O=C(CCNC(=O)c1ccc(Br)cc1)NCCCN1CCCC1=O | 5.8 | 0.1 | -0.6 | 1.0 | 0.4 | x | x
COc1ccc(Nc2nc3cc(C)ccc3cc2C#N)cc1 | 9.1 | 107.6* | 3.6 | 5.6 | 2.1 | 93.7* | 14.9*
Cc1[nH]n(C(N)=S)c(=O)c1N=Nc1cc(C(F)(F)F)ccc1Cl | -3.9 | 3.4 | 0.2 | 4.6 | -0.5 | x | x
COc1cc(C)nc(Nc2nc(C)c(C(C)=O)s2)n1 | 2.3 | 108.4* | 2.0 | 2.2 | -0.3 | 37.8 | 11.1*
O=C(COc1cccnc1[N+](=O)[O-])c1c[nH]c2ccccc12 | -5.5 | 87.3* | -1.3 | 4.0 | 2.6 | 107.7* | 15.6*
SMILES | HTR2A ag | AHR act | MC4R barr agon | MC4R antagonist | FXN GAA850 act | AHR act cf | PXR counter
O=c1[nH][nH]c2c1C(c1ccc(Cl)c(Cl)c1)OC(CCc1ccccc1)C2 (stereo not given) | -4.7 | x | x | x | x | x | x
CC1(C)CC(=O)C=C(c2ccc(-c3ccccc3)cc2)C1=O | -3.7 | x | -0.2 | 11.6 | 3.3 | x | x
CCn1c(C)nc2cc(C(=O)NN=Cc3ccccc3OC(F)F)ccc21 | -4.5 | -2.1 | -2.9 | 11.8 | 1.9 | x | x
Cc1cccc(NC(=O)c2cnc3scc(C)n3c2=O)c1 | -3.7 | 79.2* | -1.5 | -1.6 | 3.2 | 96.2* | 56.6*
CN(C)c1ccc(NC(=O)CSc2nc(N)c(C(=O)Nc3ccc(N(C)C)cc3)s2)cc1 | 1.7 | 43.2 | -1.7 | 0.3 | 2.8 | x | x
CC(=O)Oc1ccccc1/C=C/c1ccc2ccccc2[n+]1C | -1.4 | 111.2* | -0.3 | -15.0 | 0.1 | 20.9 | 13.9*
O=C(NCc1ccccc1)C(c1ccccc1F)n1c(=O)c(-c2ccco2)nc2ccccc21 (stereo not given) | 2.3 | x | x | x | x | x | x
Cc1ccc(NC(=O)c2cccc3cccnc23)cc1 | 5.8 | 120.9* | 0.8 | 6.1 | 4.7 | 109.6* | 30.1*
C/C(=N\NC(=S)Nc1cccc(C)c1)c1ccccc1 | -2.9 | 84.4* | -1.5 | 0.5 | 2.9 | 110.9* | 41.9*
CC(=O)N/N=c1\sc2ccccc2n1C | -0.5 | 29.2 | -1.6 | 15.8 | 0.5 | x | x
Cn1c(SCC(=O)Nc2ccc(F)cc2)nc2c([nH]c3ccccc32)c1=O | 10.8 | 13.9 | 2.7 | -11.2 | -2.9 | x | x
Cn1c2ccccc2c(=O)c2ccc(NCCc3cccs3)cc21 | 3.0 | 110.6* | 1.9 | 2.7 | 10.0* | -1.7 | 112.5*
Cc1ccc(OC(F)F)c(NC(=O)Nc2ccc3c(c2)OCO3)c1 | -3.5 | 82.0* | -2.4 | -3.6 | 0.6 | 74.8* | 46.8*
COc1ccc2c(C)cc(SCC(=O)c3ccc4c(c3)OCO4)nc2c1 | -1.8 | 65.4* | 2.5 | -0.8 | 0.9 | x | x
O=C1c2ccccc2NC(c2ccc3c(c2)OCO3)N1O (stereo not given) | 4.6 | 122.1* | -1.1 | 3.6 | 5.0 | 133.5* | 24.7*
CCCCNC(=O)c1c(N)[nH]c(C(=O)c2ccccc2)c1-c1ccc(Cl)cc1 | -4.6 | x | x | x | x | x | x
Cc1nc(N)sc1C(=O)Nc1ccccc1 | 2.2 | 105.1* | -0.2 | -7.0 | 5.4 | 45.6 | 22.9*
COC(=O)C1=CN(c2ccc(N3CCOCC3)cc2)C(N)=C(C#N)C1c1cccc(F)c1 (stereo not given) | -3.3 | x | x | x | x | x | x
O=C(O)c1ccccc1NC(=O)c1ccccc1Nc1ccccc1 | -1.1 | 1.0 | -1.4 | 8.6 | -1.2 | x | x
CC(=O)N1N=C2c3ccccc3CCC2C1c1ccc(F)cc1 (stereo not given) | 0.3 | 98.9* | -2.8 | 13.2 | 0.2 | 107.7* | 28.7*
O=C(O)CCNc1nc(-c2ccccc2)nc2ccccc12 | -3.3 | 15.5 | -2.8 | -2.6 | 1.2 | x | x
O=C1C(Cl)=C(N2CCOCC2)C(=O)N1CCc1ccccc1 | -3.1 | 92.1* | -1.8 | 0.8 | 3.5 | 116.7* | 16.2*
Cc1ccc(NCc2nc3ccccc3n2C)cc1 | -1.6 | 79.9* | -0.5 | -0.6 | 6.3 | 66.0* | 11.6*
CN1CCN(c2ccc(-c3cccc(NC(=O)COc4ccc(Cl)cc4Cl)c3)nn2)CC1 | -15.8 | 1.5 | 2.1 | -3.7 | 2.4 | x | x

Assay outcomes: PubChem, The Scripps Research Institute Molecular Screening Center
